The list is not random: actives were taken first. Their share in the collection is about 2.8%.
PP1 inh: counter-screen for PP5 inhibitors: inhibitors of human PP1-alpha; P62136; purified PP1alpha, OMFP fluorescence; inhibition, % at 6.7 µM; hit rate 0.9% among 320,000;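 active means inhibition above the mean inhibition of all tested compounds plus 3 SD, computed separately for each screening campaign, cut at about 15% in these data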
UBC13 polyUb: human UBC13 polyubiquitination inhibition; UBC13 polyubiquitin chain formation, TR-FRET; inhibition, % at 20 µM; hit rate 0.47% among 330,000; P61088; in the data active means inhibition above about 45%, passing the limit was not always enough
AI-2 QS modul: modulators of Vibrio harveyi AI-2 quorum sensing system; hit rate 0.4% among 300,000; Vibrio harveyi JMH597 AI-2 luminescence/OD600 ratio, 9 h; hits give low values; strain lacks LuxN and CqsS sensors; 0 = neutral-control median; activity change, % at 7.5 µM; AID 2094; in the data active means activity change below about -75%, passing the limit was not always enough;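 further: luminescence divided by OD600 gain over 9 h not by final OD600 alone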
T cruzi repl: T. cruzi replication inhibition; hit rate 1.4% among 300,000; T. cruzi beta-gal in NIH3T3, luminescence, 90 h; inhibition, % (concentration not given with the values);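 active means mean inhibition across valid replicates above about 55%, limit read from the data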;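 further: signal also drops with host cell toxicity which is not excluded here; 0% = plate median of DMSO wells and 100% = zero luminescence signal; higher percent means less beta-gal luminescence so fewer parasites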
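Test system: β-gal T. cruzi (Tulahuen C4) inside NIH/3T3 cells / Quantity: 5,000 cells/well / Measured by: luminescence from GalScreen with 0.05% NP40, read after 60 min / Medium: DMEM plus 2% FBS / Measure: parasite load inhibition, % / Reagent: Tulahuen C4 trypomastigotes, 5000/well / Schedule: co-culture of at least 90 h after 3 h attachment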
pCIP destab: compounds decreasing mouse p/CIP protein stability; hit rate 0.01% among 290,000; F442A p/CIP-EGFP cells, EGFP fluorescence, 16 h; Q05BA5; decrease of EGFP signal, % at 10 µM;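 active means EGFP signal decrease of at least 30% at 10 µM or well 3 SD below plate mean, unless failing retest; inactive means the rest, including hits failing retest or dose response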
* = called active by the depositor; / = no result shown.

SMILES	PP1 inh	UBC13 polyUb	AI-2 QS modul	T cruzi repl	pCIP destab
C/C(=N\NC(=O)CNC(=O)c1cccs1)c1ccc(Cl)c(Cl)c1	-2	9	20	16	10
Cc1ccc(Nc2ncccc2C(=O)O)cc1C	3	2	-79*	9	-18
COC(=O)c1[nH]c2cc(C)ccc2c1NC(=O)CN1CCCc2ccccc21	1	-6	26	59*	-4
CCN(CC)CCn1nc2c3c(cccc3c1=O)-c1ccccc1-2	-5	-21	22	58*	2
CSc1cccc(CN2CCCC(CO)(Cc3cccc(Cl)c3)C2)c1 (stereo unspecified)	-1	-12	20	62*	-8
c1coc(CNc2nc(N3CCCCC3)nc3ccccc23)c1	2	22	37	49	-10
O=C(Nc1ccccc1)C1=C[C@H](c2ccc3c(c2)OCO3)C[C@H](OCc2ccc(CO)cc2)O1	5	-44	13	2	-17
CCc1cc2c(=O)oc(-c3ccccc3F)nc2s1	-5	-3	-7	-16	-5
O=C(COC(=O)C1CC(=O)N(Cc2ccco2)C1)c1ccc(OC(=O)c2ccco2)cc1 (stereo unspecified)	9	5	51	-9	-4
COc1cc2c(cc1OC)CN(C(=O)Cc1c(F)cccc1Cl)CC2	2	3	3	0	-9
O=C(CNC(=O)c1ccccc1)N/N=C/c1ccc([N+](=O)[O-])o1	0	-2	-16	59*	-1
CC(C)Oc1cccc(C(=O)C2CCCN(Cc3cnn(C(C)C)c3)C2)c1 (stereo unspecified)	-4	4	4	78*	-4
C/C(Cn1nnc([N+](=O)[O-])n1)=N\NC(=O)c1ccncc1	-4	-2	15	57*	0
COc1ccc(C(=O)O)cc1S(=O)(=O)NCCc1ccccn1	-3	13	14	1	-7
NC1=NC[C@H](c2ccccc2)N1CCc1cccc(F)c1	2	18	22	-10	-12
N#Cc1ccc(C(=O)NC(=S)N2CCN(C=O)CC2)cc1	/	-11	/	/	/
CCc1nc2ccccc2c(C(=O)OCC(=O)C(C)(C)C)c1C	0	-1	13	-14	-2
CCOc1ccc(CN2CCCC(N3CCN(c4ccc(OC)cc4)CC3)C2)cc1 (stereo unspecified)	0	5	12	59*	-6
Cc1ccc(C)c(N(CC(=O)Nc2ccc(-c3nc4ccc(C)cc4s3)cc2)S(C)(=O)=O)c1	1	22	32	65*	-1
Cc1nn(-c2ccccc2)c(N2CCCC2)c1/C=N/NC(=O)c1cc(-c2cccnc2)nc2ccccc12	5	-11	35	57*	-1
CNC[C@H](CC1CCCCC1)NC[C@H](Cc1ccccc1)NCCC12CC3CC(CC(C3)C1)C2	21*	25	4	46	5
CCOC(=O)/C=C1\NC(C)(C)Cc2cc(OC)c(OC)cc21	0	3	15	0	-5
CC(C)c1ccc(-n2c(-c3ccccc3)c[n+]3c2CCc2ccccc2-3)cc1	/	/	10	67*	-31
CCCOc1ccc(OCCOCCN2CCc3ccccc3C2)cc1	0	4	21	71*	-6
COc1ccccc1-n1c(-c2ccccc2)c[nH]c1=S	/	/	33	-9	-16
Cc1cnc(C(=O)Nc2cccc3cccnc23)cn1	/	/	2	66*	2
O=C(Cn1ncc(Cl)c(Cl)c1=O)c1ccc(Cl)cc1	0	/	-40	75*	-8
Cc1ccc(C)c(NC(=S)N2CCC(c3nc4ccccc4s3)CC2)c1	1	-2	24	60*	-3
O=C(Nc1ccccc1C(=O)O)C1=NN=CC1	-4	4	23	-1	2
CN(CC(=O)Nc1ccc(F)cc1)C(=O)COC(=O)C1=COCCO1	-1	-8	8	-6	/

Compound activity (PubChem)
